An excerpt weighted towards active compounds, which were near 5.6% of everything screened.
XBP1 UPR activ: activators of adaptive XBP1 UPR arm, primary screen, cell-based, CHO-XBP1 luciferase reporter, luminescence, uHTS; IRE1-XBP1 UPR activation; percent of tunicamycin response, DMSO as zero; activation, % at 20 µM; 330,000 compounds, 0.33% hits; AID 463104, 2010;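 active = versus positive control, 20 µM dose yields 30% or more activation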
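Signal: luciferase luminescence; Assay system: CHO-XBP1 luciferase reporter cells; Amount: one thousand reporter cells per well; Dosing: 20 µM single concentration, DMSO 1%; Benchmarks: high control tunicamycin 10 µg/mL final, low control DMSO vehicle only; Schedule: 6 h compound exposure at 37 °C, 5% CO2; Evaluation: percent activation relative to tunicamycin reference.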
MPTP block: mitochondrial permeability transition pore inhibitors, primary screen, biochemical, isolated mouse mitochondria, absorbance | AID 602449, 2012 | 360,000 compounds, 1.4% hits | inhibition, % at 10 µM | Ca2+ swelling absorbance, 30 min;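 active = inhibition of 50% or more, scaled per plate between neutral and stimulator controls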
UPR CHOP act: activators of apoptotic CHOP UPR arm, primary screen, cell-based, CHO-CHOP luciferase reporter, luminescence, uHTS; UPR activation; percent of tunicamycin response over DMSO baseline; 330,000 compounds, 0.34% hits; activation, % at 10 µM;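 active = at 10 µM dose, activation of 40% or more, normalized to positive control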
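Test system: CHO CHOP reporter cells. Input: 500 CHO-CHOP cells per well. Medium: F12 with 10% FBS. Technique: luciferase luminescence. Measure: percent activation relative to tunicamycin control. Dosing: 10 µM compound, 0.5% DMSO. Timing: 16-18 h cell attachment, then 6 h compound exposure, 37 °C.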
CHOP inh: inhibitors of CHOP promoter induction, primary screen, cell-based, unfolded protein response, luciferase reporter; inhibition, % at 10 µM; AID 2732, 2010; 220,000 compounds, 3.8% hits; CHO-K1 CHOP-promoter luciferase, tunicamycin-induced, 15-18 h;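 active = compounds that reduced the stress-induced luciferase reporter signal by more than about 70% of percent inhibition, limit read from the data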
aDG glyco act: activators of alpha-DG glycosylation, primary screen, uHTS, Pro5-aDG cells, AlphaScreen. AID 624168, 2012. alpha-DG glycosylation AlphaScreen (IIH6); 0% Pro5, 100% B10-LARGE cell signal. activation, % at 10 µM. 360,000 compounds, 0.22% hits;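 active = activation of at least 8% versus controls, or a plate z-score of at least 8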;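 note: Pro5 are CHO cells carrying HIG-tagged alpha-DG that lacks glycosylation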
NR3A LBD binder: binders of NR3A ligand-binding domain, primary screen, biophysical, differential scanning fluorimetry, uHTS; Glutamate receptor ionotropic, NMDA 3A (GRIN3A) ligand-binding domain; NR3A LBD differential scanning fluorimetry, Tm shift; 0% = protein alone, 100% = glycine-bound protein; Tm shift relative to glycine control, % at 25 µM; 340,000 compounds, 2.5% hits;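 active = melting temperature shift of at least 10% of the positive control shift, at one fixed dose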
Rh123 counter: fluorescence retest of MPTP screen hits in isolated mitochondria, single concentration; membrane potential, Rhodamine 123 fluorescence; AID 624504, 2012; 5,000 compounds, 78% hits; shares compounds with MPTP block; inhibition, % at 10 µM; in the data active = inhibition above about 22%
MPTP swell DR: mitochondrial permeability transition pore inhibitors, dose response, biochemical, absorbance, uHTS hits; 780 compounds, 58% hits; IC50, µM; shares compounds with MPTP block; AID 651561, 2012; isolated mitochondria swelling; in the data active = IC50 below about 20 µM
MPTP counter DR: fluorescent counter-screen in isolated mitochondria, dose response, counter-screen for MPTP inhibitor project, biochemical, fluorescence, uHTS hits; 780 compounds, 49% hits; AID 651564, 2012; shares compounds with MPTP block; IC50, µM; isolated mitochondria counterscreen, fluorescence read-out; in the data active = IC50 below about 80 µM
A number is an active result; n = inactive; x = no result given.

SMILES	XBP1 UPR activ	MPTP block	UPR CHOP act	CHOP inh	aDG glyco act	NR3A LBD binder	Rh123 counter	others
COc1ccc(NC(=O)c2cccs2)cc1	n	n	n	n	n	n	x
CC(=O)c1c(C)[nH]c(C(=O)Nc2nc(-c3ccc(-c4ccccc4)cc3)cs2)c1C	n	93.8	n	n	n	11.0	69.1
CCc1cc2c3c(c1)C(C)CC(C)(C)N3C(=O)/C2=C1\SC(=O)NC1=O (stereo unspecified)	n	55	n	n	n	n	47
CCOC1=C2CN(S(=O)(=O)c3ccc(C)cc3)[C@@H](c3ccc(CC)cc3)C[C@H]2[C@H]2C(=O)N(c3ccccc3)C(=O)[C@H]2C1	x	n	x	x	n	x	x
COc1ccc(NC(=O)CSc2nnnn2C2CC2)cc1S(=O)(=O)N1CCOCC1	n	n	n	x	n	n	x
CCCCCCCCCc1nc2sc3c(c2c(=O)n1NC(=O)c1ccccc1[N+](=O)[O-])CC(C)(C)OC3	n	87	n	n	n	20	63
CC1CCN(c2nnc(N3CCC(C)CC3)c3ccccc23)CC1	n	n	n	n	n	n	x
O=c1c(C(c2ccccc2)c2c(O)sc3ccccc3c2=O)c(O)sc2ccccc12	n	68	n	n	n	n	71
Cn1c(COc2ccccc2)nnc1SCC(=O)Nc1ccc(N2CCOCC2)c(Cl)c1	n	n	n	n	n	n	x
CCCCN(C)C(=S)Nc1ccsc1C(=O)OC	n	n	n	n	n	n	x
Cc1cc(C(=O)CSc2nc(N)cc(=O)[nH]2)c(C)n1-c1ccc(OC(F)F)cc1	n	98	n	n	n	n	89
O=C(COC(=O)c1ccc(O)cc1)NCCCc1ccccc1	x	n	x	n	n	n	x
Cc1cc(C)c(NC(=S)NC(NC(=O)c2ccccc2)C(Cl)(Cl)Cl)c(C)c1 (stereo unspecified)	n	76	n	n	n	n	84
Cc1cc2ncn(C(=O)c3ccc(F)cc3)c2cc1C	n	n	n	x	n	n	x
CC1(c2nc3ccccc3[nH]2)c2ccccc2C(=O)N1Cc1ccccn1 (stereo unspecified)	x	n	x	x	n	x	x
CCOC(=O)C1CCN(C(=O)Cn2nc(C)n3c(cc4cc(C)ccc43)c2=O)CC1	n	n	n	x	n	n	x
CC(C)c1c(O)ccc2c1CC[C@H]1C(C)(C)CCC[C@]21C	x	98	x	x	n	22	n	MPTP swell DR=n;MPTP counter DR=16
Cc1ccc(S(=O)(=O)N2C[C@H]3C(=O)C[C@@H](c4cccc(Cl)c4)N(S(=O)(=O)c4ccc(C)cc4)[C@H]3C[C@H]2c2ccc(Cl)cc2)cc1	x	n	x	x	n	x	x
CC(C)N1CCC(C)(C(=O)Nc2ccc(-n3cccc3)cc2)C1 (stereo unspecified)	x	n	x	x	n	x	x
Cc1cccc(NC(=S)NNC(=O)COc2ccc(Cl)cc2Cl)c1	n	55.4	n	n	n	n	51.7
O=c1[nH]nc(Sc2ccccc2)c(=S)[nH]1	x	n	x	x	n	x	x
Cc1ccc(Nc2ccc([N+](=O)[O-])cn2)cc1Cl	n	74.8	n	x	n	13.6	68.6
O=C(CN1CCCc2ccccc21)N/N=C/c1c(O)ccc2ccccc12	n	94.8	n	n	n	n	88.9
N#CC1(C#N)CC(C=O)=C(N)C1(C#N)CC(=O)C12CC3CC(CC(C3)C1)C2 (stereo unspecified)	n	73	n	n	n	n	55
CCCCCCC[C@@H](C/C=C/CCC(=O)N(C)C/C(=C/Cl)C/C(=C\C(=O)N1CC(OC)=CC1=O)OC)OC	n	79	n	x	n	n	n

From PubChem
